Reference: ChEMBL document CHEMBL1649269, “In vitro activities of three new dihydrofolate reductase inhibitors against clinical isolates of gram-positive bacteria” (2009)
≈ marks a conversion by molar mass, not a printed value.

What was measured:
[1] = system: Staphylococcus aureus; assay: Antimicrobial activity against methicillin-sensitive Staphylococcus aureus by agar dilution method; assay type: functional
Outline: (§1)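 MICs against clinical MRSA or MSSA isolates by CLSI agar dilution, with S. aureus ATCC 29213 as control strain. Percentage of susceptible isolates was calculated from the MICs using CLSI breakpoints.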

[2] = system: Staphylococcus aureus; assay: Antimicrobial activity against methicillin-sensitive Staphylococcus aureus assessed as susceptible isolates by agar dilution method; assay type: functional; outline: as §1
[3] = system: Staphylococcus aureus; assay: Antimicrobial activity against methicillin-resistant Staphylococcus aureus by agar dilution method; assay type: functional; outline: as §1
[4] = system: Staphylococcus aureus; assay: Antimicrobial activity against Heterovancomycin-resistant Staphylococcus aureus by agar dilution method; assay type: functional
Outline: (§2)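 Clinical S. aureus isolates classed as hVISA or VISA by population analysis profiling. MICs by CLSI agar dilution, with S. aureus ATCC 29213 as control strain.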

[5] = system: Staphylococcus aureus; assay: Antimicrobial activity against vancomycin-resistant Staphylococcus aureus by agar dilution method; assay type: functional; outline: as §2
[6] = system: Staphylococcus; assay: Antimicrobial activity against Coagulase-negative Staphylococcus by agar dilution method; assay type: functional
Outline: (§3)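 CLSI agar dilution MIC testing of clinical isolates of staphylococci and Listeria. S. aureus ATCC 29213 and S. pneumoniae ATCC 49619 served as control strains. The percentage of susceptible isolates was calculated from CLSI breakpoints.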

[7] = system: Staphylococcus; assay: Antimicrobial activity against Coagulase-negative Staphylococcus assessed as susceptible isolates by agar dilution method; assay type: functional; outline: as §3
[8] = system: Streptococcus sp. 'group A'; assay: Antimicrobial activity against Group A Streptococcus by agar dilution method; assay type: functional
Outline: (§4)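 Clinical isolates of beta-hemolytic streptococci, S. mitis and S. pneumoniae were tested by CLSI methodology, with Mueller-Hinton medium supplemented with 5% lysed horse blood. S. aureus ATCC 29213 and S. pneumoniae ATCC 49619 served as control strains. The percentage of susceptible isolates was derived from CLSI breakpoints.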

[9] = system: Streptococcus sp. 'group A'; assay: Antimicrobial activity against Group A Streptococcus assessed as susceptible isolates by agar dilution method; assay type: functional; outline: as §4
[10] = system: Streptococcus sp. 'group B'; assay: Antimicrobial activity against Group B Streptococcus by agar dilution method; assay type: functional; outline: as §4
[11] = system: Streptococcus sp. 'group B'; assay: Antimicrobial activity against Group B Streptococcus assessed as susceptible isolates by agar dilution method; assay type: functional; outline: as §4
[12] = Antimicrobial activity against Group C Streptococcus by agar dilution method; assay type: functional; conditions: Streptococcus sp. 'group C'; outline: as §4
[13] = Antimicrobial activity against Group C Streptococcus assessed as susceptible isolates by agar dilution method; assay type: functional, Streptococcus sp. 'group C'; outline: as §4
[14] = Antimicrobial activity against Group G Streptococcus by agar dilution method; assay type: functional; conditions: Streptococcus sp. 'group G'; outline: as §4
[15] = Antimicrobial activity against Group G Streptococcus assessed as susceptible isolates by agar dilution method; assay type: functional, Streptococcus sp. 'group G'; outline: as §4
[16] = system: Streptococcus pneumoniae; assay: Antimicrobial activity against Streptococcus pneumoniae by agar dilution method; assay type: functional; outline: as §4
[17] = system: Streptococcus pneumoniae; assay: Antimicrobial activity against Streptococcus pneumoniae assessed as susceptible isolates by agar dilution method; assay type: functional; outline: as §4
[18] = system: Corynebacterium sp.; assay: Antimicrobial activity against Corynebacterium spp. by agar dilution method; assay type: functional
[19] = system: Listeria monocytogenes; assay: Antimicrobial activity against Listeria monocytogenes by agar dilution method; assay type: functional; outline: as §3
[20] = system: Streptococcus mitis; assay: Antimicrobial activity against Streptococcus mitis by broth dilution method
[21] = system: Staphylococcus aureus; assay: Antimicrobial activity against Heterovancomycin-resistant Staphylococcus aureus assessed as susceptible isolates by agar dilution method; assay type: functional
[22] = system: Staphylococcus aureus; assay: Antimicrobial activity against vancomycin-resistant Staphylococcus aureus assessed as susceptible isolates by agar dilution method; assay type: functional

SMILES | MIC50 [1] [µg/mL] | MIC90 [1] [µg/mL] | Activity [2] [%] | MIC50 [3] [µg/mL] | MIC90 [3] [µg/mL] | MIC50 [4] [µg/mL] | MIC90 [4] [µg/mL] | MIC50 [5] [µg/mL] | MIC90 [5] [µg/mL] | MIC50 [6] [µg/mL] | MIC90 [6] [µg/mL] | Activity [7] [%] | MIC50 [8] [µg/mL] | MIC90 [8] [µg/mL] | Activity [9] [%] | MIC50 [10] [µg/mL] | MIC90 [10] [µg/mL] | Activity [11] [%] | MIC50 [12] [µg/mL] | MIC90 [12] [µg/mL] | further results
CC(=O)NC[C@H]1CN(c2ccc(N3CCOCC3)c(F)c2)C(=O)O1 [LINEZOLID] | 2 (≈ 5.93 µM) | 2 (≈ 5.93 µM) | 100 | 2 (≈ 5.93 µM) | 2 (≈ 5.93 µM) | 1 (≈ 2.96 µM) | 2 (≈ 5.93 µM) | 1 (≈ 2.96 µM) | 2 (≈ 5.93 µM) | 1 (≈ 2.96 µM) | 2 (≈ 5.93 µM) | 100 | 1 (≈ 2.96 µM) | 1 (≈ 2.96 µM) | 100 | 1 (≈ 2.96 µM) | 2 (≈ 5.93 µM) | 100 | 1 (≈ 2.96 µM) | 2 (≈ 5.93 µM) | MIC [4]: 1 µg/mL (≈ 2.96 µM); MIC [10]: 1 µg/mL (≈ 2.96 µM); MIC [12]: 1 µg/mL (≈ 2.96 µM); Activity [13]: 100%; MIC50 [14]: 2 µg/mL (≈ 5.93 µM); MIC90 [14]: 2 µg/mL (≈ 5.93 µM); Activity [15]: 100%; MIC50 [16]: 1 µg/mL (≈ 2.96 µM); MIC90 [16]: 2 µg/mL (≈ 5.93 µM); Activity [17]: 100%; MIC50 [18]: 0.06 µg/mL (≈ 0.178 µM); MIC90 [18]: 0.12 µg/mL (≈ 0.356 µM); MIC [19]: 2 µg/mL (≈ 5.93 µM); MIC50 [19]: 2 µg/mL (≈ 5.93 µM); MIC90 [19]: 2 µg/mL (≈ 5.93 µM); MIC50 [20]: 1 µg/mL (≈ 2.96 µM)
CN(C)c1ccc(O)c2c1C[C@H]1C[C@H]3[C@H](N(C)C)C(O)=C(C(N)=O)C(=O)[C@@]3(O)C(O)=C1C2=O [MINOCYCLINE] | 0.25 (≈ 0.546 µM) | 0.25 (≈ 0.546 µM) | 100 | 0.25 (≈ 0.546 µM) | 0.25 (≈ 0.546 µM) | 0.25 (≈ 0.546 µM) | 0.5 (≈ 1.09 µM) | 1 (≈ 2.19 µM) | 4 (≈ 8.74 µM) | 0.5 (≈ 1.09 µM) | 2 (≈ 4.37 µM) | 96 | 0.12 (≈ 0.262 µM) | 0.25 (≈ 0.546 µM) | 100 | 16 (≈ 35 µM) | 32 (≈ 69.9 µM) | 29 | 0.25 (≈ 0.546 µM) | 4 (≈ 8.74 µM) | MIC [1]: 0.25 µg/mL (≈ 0.546 µM); MIC [3]: 0.25 µg/mL (≈ 0.546 µM); Activity [21]: 92%; Activity [22]: 96%; MIC [8]: 0.12 µg/mL (≈ 0.262 µM); Activity [13]: 84%; MIC50 [14]: 0.25 µg/mL (≈ 0.546 µM); MIC90 [14]: 16 µg/mL (≈ 35 µM); Activity [15]: 75%; MIC50 [16]: 0.25 µg/mL (≈ 0.546 µM); MIC90 [16]: 0.25 µg/mL (≈ 0.546 µM); Activity [17]: 93%; MIC50 [18]: 2 µg/mL (≈ 4.37 µM); MIC90 [18]: 16 µg/mL (≈ 35 µM); MIC [19]: 0.25 µg/mL (≈ 0.546 µM); MIC50 [19]: 0.25 µg/mL (≈ 0.546 µM); MIC90 [19]: 16 µg/mL (≈ 35 µM); MIC [20]: 0.25 µg/mL (≈ 0.546 µM); MIC50 [20]: 0.25 µg/mL (≈ 0.546 µM)
CCCCCCCCCC(=O)N[C@@H](Cc1c[nH]c2ccccc12)C(=O)N[C@H](CC(N)=O)C(=O)N[C@@H](CC(=O)O)C(=O)N[C@@H]1C(=O)NCC(=O)N[C@@H](CCCN)C(=O)N[C@@H](CC(=O)O)C(=O)N[C@H](C)C(=O)N[C@@H](CC(=O)O)C(=O)NCC(=O)N[C@H](CO)C(=O)N[C@@H]([C@H](C)CC(=O)O)C(=O)N[C@@H](CC(=O)c2ccccc2N)C(=O)O[C@@H]1C | 0.25 (≈ 0.154 µM) | 0.25 (≈ 0.154 µM) | 100 | 0.12 (≈ 0.074 µM) | 0.25 (≈ 0.154 µM) | 0.5 (≈ 0.309 µM) | 0.5 (≈ 0.309 µM) | 1 (≈ 0.617 µM) | 2 (≈ 1.23 µM) | 0.25 (≈ 0.154 µM) | 0.5 (≈ 0.309 µM) | 100 | 0.015 (≈ 0.00926 µM) | 0.03 (≈ 0.0185 µM) | 100 | 0.015 (≈ 0.00926 µM) | 0.06 (≈ 0.037 µM) | 100 | 0.03 (≈ 0.0185 µM) | 0.12 (≈ 0.074 µM) | MIC [3]: 0.12 µg/mL (≈ 0.074 µM); Activity [21]: 96%; Activity [22]: 71%; MIC [8]: 0.015 µg/mL (≈ 0.00926 µM); MIC [10]: 0.015 µg/mL (≈ 0.00926 µM); Activity [13]: 100%; MIC [14]: 0.015 µg/mL (≈ 0.00926 µM); MIC50 [14]: 0.015 µg/mL (≈ 0.00926 µM); MIC90 [14]: 0.03 µg/mL (≈ 0.0185 µM); Activity [15]: 100%; MIC50 [16]: 0.06 µg/mL (≈ 0.037 µM); MIC90 [16]: 0.12 µg/mL (≈ 0.074 µM); MIC50 [18]: 0.06 µg/mL (≈ 0.037 µM); MIC90 [18]: 0.12 µg/mL (≈ 0.074 µM); MIC50 [19]: 1 µg/mL (≈ 0.617 µM); MIC90 [19]: 2 µg/mL (≈ 1.23 µM); MIC [20]: 0.006 µg/mL (≈ 0.0037 µM); MIC50 [20]: 0.25 µg/mL (≈ 0.154 µM)
